Results from different studies.
Each line is one published result; the experiments were not run side by side.
Cell line: MDA-MB-468
Effect on: cell growth or viability

SMILES | assay | conditions | IC50 [µM]
COc1ccc(/C=C/C(=O)c2cc(Br)ccc(=O)c2O)cc1 | MTT | 72 h | 6.6
CN(N=O)c1ccc(C=Cc2ccnc3ccccc23)cc1 | MTT |  | 3.5
CC(=O)Nc1nc(C)c(-c2csc(Nc3ccccc3)n2)s1 | MTT | 48 h | 12.1
COc1cc2cc(OC)c3cc4c(cc3c2c(OC)c1OC)OCO4 | MTT |  | 21
O=S(=O)(NN=Cc1cn(CCN2CCOCC2)c2ccccc12)c1ccc(-c2ccccc2)cc1 | MTT | 48 h | 32
COc1ccccc1N=Nc1c(O)ccc2ccccc12 | MTT |  | 21
Cc1ccc(S(=O)(=O)NN=Cc2cn(CCN3CCOCC3)c3ccccc23)cc1 | MTT | 48 h | 40.8
Oc1ccc(/C=C/c2cc(O)cc3c2C(c2cc(O)cc(O)c2)C(c2ccc(O)c(O)c2)O3)cc1 (centres unmarked) | MTT |  | 18
COc1ccc(S(=O)(=O)NN=Cc2cn(CCN3CCOCC3)c3ccccc23)cc1 | MTT | 48 h | 43.3
Cc1cc(NS(=O)(=O)c2ccc(NC(=O)COc3ccc(C(C)(C)c4ccccc4)cc3)cc2)nc(C)n1 | MTT | 72 h | 34.9
COc1cccc2c1C(=O)c1c(O)c3c(c(O)c1C2=O)C[C@@](O)(C(=O)CO)C[C@@H]3O[C@H]1C[C@H](N)[C@H](O)[C@H](C)O1 | resazurin | 72 h | 0.1
CCN1CCN(Cc2ccc(Nc3ncc(F)c(-c4cc(F)c5nc(C)n(C(C)C)c5c4)n3)nc2)CC1 | CCK-8 |  | 0.711
O=S(=O)(NN=Cc1cn(CCN2CCOCC2)c2ccccc12)c1ccc2ccccc2c1 | MTT | 48 h | 53.4
c1ccc2c(c1)Cc1c(Cc3csc4ccccc34)ccc3cccc-2c13 | MTT |  | 157
COc1ccc(Br)cc1/C=C/C(=O)c1ccc(NC(C)=O)cc1 | MTT | 72 h | 1.8
Cc1c2cccc(Sc3ccccc3)c2c2c3c(cccc13)[S+](c1ccccc1)C2 (centres unmarked) | MTT |  | 0.71
COc1cc(/C=C2\SC(=O)NC2=O)ccc1OCc1ccc(Cl)cc1Cl | MTT | 48 h | 32.5
O=S(=O)(NN=Cc1cn(CCN2CCOCC2)c2ccccc12)c1ccccc1 | MTT | 48 h | 47
O=C(CSc1nc2ccc(N=Cc3ccc(Sc4nnnn4-c4ccccc4)o3)cc2s1)N1CCOCC1 | MTT | 72 h | 20.4
COc1cccc2c1C(=O)c1c(O)c3c(c(O)c1C2=O)C[C@@](O)(C(=O)CO)C[C@@H]3O[C@H]1C[C@H](N)[C@H](O)[C@H](C)O1 | MTT | 48 h | 0.08
